Source: ChEMBL document CHEMBL3352416, “Discovery of carbohybrid-based 2-aminopyrimidine analogues as a new class of rapid-acting antimalarial agents using image-based cytological profiling assay” (J Med Chem, 2014)
Active and inactive are the calls of the source. No cut-off for these calls is given here.

Legend:
Plasmodium falciparum [1] = experiment: Antimalarial activity against tightly synchronized Plasmodium falciparum W2 assessed as parasite stage accumulation index at trophozoites stages at 10 uM treated at 6 hrs post-invasion for continuous duration of 36 hrs by automated image mining based cytological profiling assay; type: functional
Plasmodium falciparum [2] = experiment: Antimalarial activity against tightly synchronized Plasmodium falciparum W2 assessed as parasite stage accumulation index at schizonts stages at 10 uM treated at 30 hrs post-invasion for continuous duration of 36 hrs by automated image mining based cytological profiling assay; type: functional
Plasmodium falciparum [3] = experiment: Antimalarial activity against Plasmodium falciparum HB3 assessed as increase in schizonts parasite stage accumulation index at 10 uM treated at 42 hrs post-invasion for 24 hrs by automated image mining based cytological profiling assay; type: functional
Summary of the method: (§1)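 Tightly synchronized cultures exposed from the 42 hpi mid-schizont point for 24 h to 10 µM final. Host cells stained with wheat germ agglutinin-AlexaFluor 488, parasite nuclei with DAPI and live-parasite mitochondria with Mitotracker Red CMXRos. Infected and viable parasitaemia and stage proportions quantified by automated image mining. Stage accumulation indices and parasitaemia reduction index derived.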

Plasmodium falciparum [4] = experiment: Antimalarial activity against tightly synchronized Plasmodium falciparum W2 assessed as parasite stage accumulation index at late ring stages at 10 uM treated at 6 hrs post-invasion for continuous duration of 36 hrs by automated image mining based cytological profiling assay; type: functional
Plasmodium falciparum [5] = experiment: Antimalarial activity against tightly synchronized Plasmodium falciparum HB3 assessed as parasite stage accumulation index at trophozoites stages at 10 uM treated at 30 hrs post-invasion for continuous duration of 36 hrs by automated image mining based cytological profiling assay; type: functional
Plasmodium falciparum [6] = experiment: Antimalarial activity against Plasmodium falciparum K1 assessed as reduction in parasite stage accumulation index at 10 uM treated at 42 hrs post-invasion for 24 hrs by automated image mining based cytological profiling assay; type: functional, organism-based; summary of the method: as §1
Plasmodium falciparum [7] = experiment: Antimalarial activity against tightly synchronized Plasmodium falciparum W2 assessed as parasite stage accumulation index at trophozoites stages at 10 uM treated at 30 hrs post-invasion for continuous duration of 36 hrs by automated image mining based cytological profiling assay; type: functional
Summary of the method: (§2)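 Tightly synchronized cultures exposed to 10 µM final from 6 hpi (early ring), 18 hpi (late ring) or 30 hpi (mid-trophozoite) for a continuous 36 h. Erythrocytes stained with WGA-AlexaFluor 488, parasite nuclei with DAPI, functional mitochondria with Mitotracker Red CMXRos. Stages (early rings, late rings, trophozoites, schizonts) classified by nuclear spot number and size. Viable parasitaemia and stage accumulation index obtained by automated image analysis.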

Plasmodium falciparum [8] = experiment: Antimalarial activity against tightly synchronized Plasmodium falciparum HB3 assessed as parasite stage accumulation index at schizonts stages at 10 uM treated at 18 hrs post-invasion for continuous duration of 36 hrs by automated image mining based cytological profiling assay; type: functional; summary of the method: as §2
Plasmodium falciparum [9] = experiment: Antimalarial activity against tightly synchronized Plasmodium falciparum HB3 assessed as parasite stage accumulation index at late ring stages at 10 uM treated at 6 hrs post-invasion for continuous duration of 36 hrs by automated image mining based cytological profiling assay; type: functional; summary of the method: as §2
Plasmodium falciparum [10] = experiment: Antimalarial activity against tightly synchronized Plasmodium falciparum HB3 assessed as parasite stage accumulation index at early ring stages at 10 uM treated at 6 hrs post-invasion for continuous duration of 36 hrs by automated image mining based cytological profiling assay; type: functional
Plasmodium falciparum [11] = experiment: Antimalarial activity against tightly synchronized Plasmodium falciparum K1 assessed as parasite stage accumulation index at schizonts stages at 10 uM treated at 18 hrs post-invasion for continuous duration of 36 hrs by automated image mining based cytological profiling assay; type: functional; summary of the method: as §2
Plasmodium falciparum [12] = experiment: Antimalarial activity against Plasmodium falciparum HB3 assessed as reduction in parasite stage accumulation index at 10 uM treated at 42 hrs post-invasion for 24 hrs by automated image mining based cytological profiling assay; type: functional; summary of the method: as §1
Plasmodium falciparum [13] = experiment: Antimalarial activity against tightly synchronized Plasmodium falciparum HB3 assessed as parasite stage accumulation index at trophozoites stages at 10 uM treated at 6 hrs post-invasion for continuous duration of 36 hrs by automated image mining based cytological profiling assay; type: functional; summary of the method: as §2
Plasmodium falciparum [14] = experiment: Antimalarial activity against tightly synchronized Plasmodium falciparum W2 assessed as parasite stage accumulation index at schizonts stages at 10 uM treated at 6 hrs post-invasion for continuous duration of 36 hrs by automated image mining based cytological profiling assay; type: functional; summary of the method: as §2
Plasmodium falciparum [15] = experiment: Antimalarial activity against tightly synchronized Plasmodium falciparum HB3 assessed as parasite stage accumulation index at trophozoites stages at 10 uM treated at 18 hrs post-invasion for continuous duration of 36 hrs by automated image mining based cytological profiling assay; type: functional; summary of the method: as §2
Plasmodium falciparum [16] = experiment: Antimalarial activity against Plasmodium falciparum W2 assessed as reduction in parasite stage accumulation index at 10 uM treated at 42 hrs post-invasion for 24 hrs by automated image mining based cytological profiling assay; type: functional, organism-based; summary of the method: as §1
Plasmodium falciparum [17] = experiment: Antimalarial activity against tightly synchronized Plasmodium falciparum K1 assessed as parasite stage accumulation index at schizonts stages at 10 uM treated at 30 hrs post-invasion for continuous duration of 36 hrs by automated image mining based cytological profiling assay; type: functional; summary of the method: as §2
Plasmodium falciparum [18] = experiment: Antimalarial activity against tightly synchronized Plasmodium falciparum HB3 assessed as parasite stage accumulation index at late ring stages at 10 uM treated at 18 hrs post-invasion for continuous duration of 36 hrs by automated image mining based cytological profiling assay; type: functional; summary of the method: as §2
Plasmodium falciparum [19] = experiment: Antimalarial activity against Plasmodium falciparum K1 assessed as increase in schizonts parasite stage accumulation index at 10 uM treated at 42 hrs post-invasion for 24 hrs by automated image mining based cytological profiling assay; type: functional, organism-based; summary of the method: as §1
Plasmodium falciparum [20] = experiment: Antimalarial activity against tightly synchronized Plasmodium falciparum W2 assessed as parasite stage accumulation index at schizonts stages at 10 uM treated at 18 hrs post-invasion for continuous duration of 36 hrs by automated image mining based cytological profiling assay; type: functional
Plasmodium falciparum [21] = experiment: Antimalarial activity against tightly synchronized Plasmodium falciparum K1 assessed as parasite stage accumulation index at late ring stages at 10 uM treated at 18 hrs post-invasion for continuous duration of 36 hrs by automated image mining based cytological profiling assay; type: functional; summary of the method: as §2
Plasmodium falciparum [22] = experiment: Antimalarial activity against tightly synchronized Plasmodium falciparum K1 assessed as parasite stage accumulation index at late ring stages at 10 uM treated at 6 hrs post-invasion for continuous duration of 36 hrs by automated image mining based cytological profiling assay; type: functional
Plasmodium falciparum [23] = experiment: Antimalarial activity against tightly synchronized Plasmodium falciparum K1 assessed as parasite stage accumulation index at trophozoites stages at 10 uM treated at 18 hrs post-invasion for continuous duration of 36 hrs by automated image mining based cytological profiling assay; type: functional; summary of the method: as §2
Plasmodium falciparum [24] = experiment: Antimalarial activity against tightly synchronized Plasmodium falciparum K1 assessed as parasite stage accumulation index at schizonts stages at 10 uM treated at 6 hrs post-invasion for continuous duration of 36 hrs by automated image mining based cytological profiling assay; type: functional; summary of the method: as §2
Plasmodium falciparum [25] = experiment: Antimalarial activity against tightly synchronized Plasmodium falciparum HB3 assessed as parasite stage accumulation index at schizonts stages at 10 uM treated at 6 hrs post-invasion for continuous duration of 36 hrs by automated image mining based cytological profiling assay; type: functional; summary of the method: as §2
Plasmodium falciparum [26] = experiment: Antimalarial activity against Plasmodium falciparum W2 assessed as increase in schizonts parasite stage accumulation index at 10 uM treated at 42 hrs post-invasion for 24 hrs by automated image mining based cytological profiling assay; type: functional, organism-based; summary of the method: as §1
Plasmodium falciparum [27] = experiment: Antimalarial activity against tightly synchronized Plasmodium falciparum W2 assessed as parasite stage accumulation index at trophozoites stages at 10 uM treated at 18 hrs post-invasion for continuous duration of 36 hrs by automated image mining based cytological profiling assay; type: functional
Plasmodium falciparum [28] = experiment: Antimalarial activity against tightly synchronized Plasmodium falciparum W2 assessed as parasite stage accumulation index at early ring stages at 10 uM treated at 6 hrs post-invasion for continuous duration of 36 hrs by automated image mining based cytological profiling assay; type: functional; summary of the method: as §2
Plasmodium falciparum [29] = experiment: Antimalarial activity against tightly synchronized Plasmodium falciparum W2 assessed as parasite stage accumulation index at late ring stages at 10 uM treated at 18 hrs post-invasion for continuous duration of 36 hrs by automated image mining based cytological profiling assay; type: functional; summary of the method: as §2
Plasmodium falciparum [30] = experiment: Antimalarial activity against tightly synchronized Plasmodium falciparum K1 assessed as parasite stage accumulation index at early ring stages at 10 uM treated at 6 hrs post-invasion for continuous duration of 36 hrs by automated image mining based cytological profiling assay; type: functional; summary of the method: as §2
Plasmodium falciparum [31] = experiment: Antimalarial activity against tightly synchronized Plasmodium falciparum HB3 assessed as parasite stage accumulation index at schizonts stages at 10 uM treated at 30 hrs post-invasion for continuous duration of 36 hrs by automated image mining based cytological profiling assay; type: functional
Plasmodium falciparum [32] = experiment: Antimalarial activity against tightly synchronized Plasmodium falciparum K1 assessed as parasite stage accumulation index at trophozoites stages at 10 uM treated at 30 hrs post-invasion for continuous duration of 36 hrs by automated image mining based cytological profiling assay; type: functional; summary of the method: as §2
Plasmodium falciparum [33] = experiment: Antimalarial activity against tightly synchronized Plasmodium falciparum K1 assessed as parasite stage accumulation index at trophozoites stages at 10 uM treated at 6 hrs post-invasion for continuous duration of 36 hrs by automated image mining based cytological profiling assay; type: functional

CC(C)C[C@H](NC(=O)[C@H]1O[C@@H]1C(=O)O)C(=O)NCCCCN=C(N)N [E-64]
Activity (Plasmodium falciparum [1]): 1.4
Activity (Plasmodium falciparum [2]): 3
inhibition (Plasmodium falciparum [3]): Active
Activity (Plasmodium falciparum [4]): 0.91
Activity (Plasmodium falciparum [5]): 1.06
inhibition (Plasmodium falciparum [6]): Active
Activity (Plasmodium falciparum [7]): 1.44
Activity (Plasmodium falciparum [8]): 2.05
Activity (Plasmodium falciparum [9]): 1.15
Activity (Plasmodium falciparum [10]): 3.15
Activity (Plasmodium falciparum [11]): 2.11
inhibition (Plasmodium falciparum [12]): Active
Activity (Plasmodium falciparum [13]): 1.32
Activity (Plasmodium falciparum [14]): 1.2
Activity (Plasmodium falciparum [15]): 1.33
inhibition (Plasmodium falciparum [16]): Active
Activity (Plasmodium falciparum [17]): 2.07
Activity (Plasmodium falciparum [18]): 0.8
inhibition (Plasmodium falciparum [19]): Active
Activity (Plasmodium falciparum [20]): 2.1
Activity (Plasmodium falciparum [21]): 0.39
Activity (Plasmodium falciparum [22]): 0.67
Activity (Plasmodium falciparum [23]): 1.45
Activity (Plasmodium falciparum [24]): 0.55
Activity (Plasmodium falciparum [25]): 0.45
inhibition (Plasmodium falciparum [26]): Active
Activity (Plasmodium falciparum [27]): 1.22
Activity (Plasmodium falciparum [28]): 1.78
Activity (Plasmodium falciparum [29]): 0.76
Activity (Plasmodium falciparum [30]): 1.69
Activity (Plasmodium falciparum [31]): 3.85
Activity (Plasmodium falciparum [32]): 0.5
Activity (Plasmodium falciparum [33]): 1.25
